Reference: ChEMBL document CHEMBL4266020, “Design, Synthesis, and Antifibrosis Activity in Liver of Nonsecosteroidal Vitamin D Receptor Agonists with Phenyl-pyrrolyl Pentane Skeleton” (J Med Chem, 2018)
Each block holds one compound with its values, some of them ahead of it. Active and inactive are the calls of the source. The calls are words filed in the database; no cut-off is given here.

What was measured:
[1] = target: T1, Vitamin D3 receptor (Homo sapiens) (UniProt P11473); test: Agonist activity at VDR in human LX2 cells assessed as inhibition of TGFbeta1-induced collagen-1 synthesis at 100 nM after 24 hrs by ELISA relative to 1,25(OH)2D3
T1 sequence (whole entry): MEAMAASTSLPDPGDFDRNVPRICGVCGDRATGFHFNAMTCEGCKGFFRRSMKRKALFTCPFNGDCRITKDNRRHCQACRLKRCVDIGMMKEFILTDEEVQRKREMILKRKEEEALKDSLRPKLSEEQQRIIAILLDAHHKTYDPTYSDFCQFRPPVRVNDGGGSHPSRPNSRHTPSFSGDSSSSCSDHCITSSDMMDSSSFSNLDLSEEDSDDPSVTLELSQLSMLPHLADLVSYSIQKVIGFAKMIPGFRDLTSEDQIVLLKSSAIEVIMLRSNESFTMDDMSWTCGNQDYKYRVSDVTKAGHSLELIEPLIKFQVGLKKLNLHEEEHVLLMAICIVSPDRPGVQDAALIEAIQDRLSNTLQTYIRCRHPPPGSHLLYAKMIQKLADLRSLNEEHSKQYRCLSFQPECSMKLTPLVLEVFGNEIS

[2] = target: T1, Vitamin D3 receptor (Homo sapiens); test: Binding affinity to VDR ligand binding domain (unknown origin) at 100 nM by fluorescence polarization assay relative to 1,25(OH)2D3
[3] = target: T1, Vitamin D3 receptor (Homo sapiens); test: Transactivation of VDR (unknown origin) expressed in HEK293 cells co-transfected with human RXRalpha after 24 hrs by dual luciferase reporter gene assay; assay type: cell-based
In short: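 HEK293 cells at 85-90% confluence transfected per well with 140 ng TK-SPP×3-Luc reporter, 20 ng pCMX-Renilla, 30 ng pENTER-CMV-hRXRα and 100 ng pCMX-VDR. Compounds added 8 h after transfection. Dual-luciferase assay run 24 h later, firefly normalized to Renilla, three experiments.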

[4] = target: T1, Vitamin D3 receptor (Homo sapiens); test: Transactivation of VDR in human LX2 cells assessed as inhibition of TGFbeta1-induced ACTA2 mRNA expression at 100 nM after 24 hrs by Q-PCR analysis; assay type: cell-based
In short: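 LX-2 cells cultured with 100 nM compound for 24 h. ACTA2 mRNA measured by SYBR Green Q-PCR, normalized to U36B4 (human internal control).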

[5] = target: T1, Vitamin D3 receptor (Homo sapiens); test: Transactivation of VDR in human LX2 cells assessed as inhibition of TGFbeta1-induced alpha-SMA protein levels at 100 nM after 24 hrs by Western blot analysis; assay type: cell-based
In short: (§1)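 LX-2 cells cultured 24 h with 100 nM compound in TGFβ1-treated cells. Proteins separated on 10% SDS-PAGE, transferred to PVDF, and α-SMA or collagen I bands detected by infrared scanning.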

[6] = target: T1, Vitamin D3 receptor (Homo sapiens); test: Transactivation of VDR in human LX2 cells assessed as inhibition of TGFbeta1-induced collagen 1 protein levels at 100 nM after 24 hrs by Western blot analysis; assay type: cell-based
In short: as §1

[7] = Oral bioavailability in Sprague-Dawley rat at 20 mg/kg by HPLC analysis; assay type: ADME, organism-based; details: in vivo
Homo sapiens [8] = organism: Homo sapiens; test: Inhibition of TGFbeta1-mediated alphaSMA expression in human LX2 cells at 100 nM after 24 hrs in presence of VDR siRNA by Western blot analysis; assay type: functional, cell-based
In short: (§2)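 LX-2 cells transfected with VDR-directed or scrambled siRNA (50 nM, Lipofectamine 2000), cultured 24 h, then treated 24 h with 100 nM compound, TGFβ1 (1 ng/mL), or both. VDR, α-SMA and collagen I measured by western blot (10% SDS-PAGE, PVDF).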

Mus musculus [9] = test: Antifibrotic activity in C57BL6/J mouse model of CCl4-induced liver fibrosis assessed as reduction in collagen accumulation in liver at 20 ug/kg, po administered 5 times a week via gavage measured at 72 hrs post final CCl4 injection by Masson's trichrome-staining based assay; assay type: functional, organism-based; details: C57BL/6J
In short: (§3)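 Same CCl4 mouse model (n=5; 0.5 mL/kg IP in corn oil, 3×/week for 4 weeks; 20 µg/kg oral gavage 5×/week from day 20; sacrifice 72 h after last CCl4). Livers fixed in 4% paraformaldehyde for 24 h, paraffin-embedded, and cut into 5 µm sections. Sections stained with H&E (×100) or Masson's trichrome (×200). Hydroxyproline measured by kit.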

Mus musculus [10] = test: Antifibrotic activity in C57BL/6J mouse model of CCl4-induced liver fibrosis assessed as reduction in collagen accumulation in liver at 20 ug/kg, po administered 5 times a week via gavage measured at 72 hrs post final CCl4 injection by hematoxylin-eosin staining based assay; assay type: functional, organism-based
In short: as §3

Mus musculus [11] = test: Hepatoprotective activity against CCL4-induced liver damage in C57BL/6J mouse assessed as reduction in serum ALT levels at 20 ug/kg, po administered 5 times a week via gavage measured at 72 hrs post final CCl4 injection; assay type: functional, organism-based
In short: (§4)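 Same CCl4 mouse model (n=5; 0.5 mL/kg IP, 3×/week for 4 weeks; 20 µg/kg gavage 5×/week from day 20; sacrifice 72 h after last CCl4). Serum obtained by centrifugation at 3000 rpm for 15 min at 4°C. ALT, AST, TBA and calcium measured with commercial kits. Mean ± SD.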

Mus musculus [12] = test: Antifibrotic activity in C57BL/6J mouse model of CCl4-induced liver fibrosis assessed as reduction in COL1A1 mRNA expression in liver at 20 ug/kg, po administered 5 times a week via gavage measured at 72 hrs post final CCl4 injection by Q-PCR analysis; assay type: functional, organism-based
Mus musculus [13] = test: Antifibrotic activity in C57BL/6J mouse model of CCl4-induced liver fibrosis assessed as decrease in alpha-SMA expression in liver at 20 ug/kg, po administered 5 times a week via gavage measured at 72 hrs post final CCl4 injection by Q-PCR analysis; assay type: functional, organism-based
Mus musculus [14] = test: Induction of serum calcium levels in CCL4-induced C57BL/6J mouse liver damage model at 20 ug/kg, po administered 5 times a week via gavage measured at 72 hrs post final CCl4 injection; assay type: organism-based; details: in vivo, 0.02 mg/kg
In short: as §4

Mus musculus [15] = test: Effect on Trpv6 mRNA expression in CCL4-induced C57BL/6J mouse liver damage model at 20 ug/kg, po via gavage measured on day 3 and 7 by Q-PCR analysis; assay type: ADME, organism-based; details: in vivo, 0.02 mg/kg
Homo sapiens [16] = organism: Homo sapiens; test: Inhibition of TGFbeta1-mediated collagen-1 activation in human LX2 cells at 100 nM after 24 hrs in presence of VDR siRNA by Western blot analysis; assay type: functional, cell-based
In short: as §2

Mus musculus [17] = test: Antifibrotic activity in C57BL/6J mouse model of CCl4-induced liver fibrosis assessed as increase in CYP24A1 expression in liver at 20 ug/kg, po administered 5 times a week via gavage measured at 72 hrs post final CCl4 injection by Q-PCR analysis; assay type: functional, organism-based
[18] = Half life in Sprague-Dawley rat at 20 mg/kg, po by HPLC analysis; assay type: ADME, organism-based; details: in vivo
Mus musculus [19] = test: Hepatoprotective activity against CCL4-induced liver damage in C57BL/6J mouse assessed as reduction in serum TBA levels at 20 ug/kg, po administered 5 times a week via gavage measured at 72 hrs post final CCl4 injection; assay type: functional, organism-based
In short: as §4

Mus musculus [20] = test: Antifibrotic activity in C57BL/6J mouse model of CCl4-induced liver fibrosis assessed as reduction in hydroxyproline levels in liver at 20 ug/kg, po administered 5 times a week via gavage measured at 72 hrs post final CCl4 injection; assay type: functional, organism-based
In short: as §3

Mus musculus [21] = test: Hepatoprotective activity against CCL4-induced liver damage in C57BL/6J mouse assessed as reduction in serum AST levels at 20 ug/kg, po administered 5 times a week via gavage measured at 72 hrs post final CCl4 injection; assay type: functional, organism-based
In short: as §4

Mus musculus [22] = test: Antifibrotic activity in C57BL/6J mouse model of CCl4-induced liver fibrosis assessed as decrease in alpha-SMA expression in liver at 20 ug/kg, po administered 5 times a week via gavage measured at 72 hrs post final CCl4 injection by IHC-staining based assay; assay type: functional, organism-based
[23] = target: T1, Vitamin D3 receptor (Homo sapiens); test: Agonist activity at VDR in human LX2 cells assessed as upregulation of TGFbeta1-induced CYP24A1 mRNA expression after 24 hrs by Q-PCR method; assay type: cell-based

SMILES: CCn1c(C(=O)NCC(C)(C)O)ccc1C(CC)(CC)c1ccc(OCC(O)CO)c(C)c1 (stereo unspecified)
- Activity [3]: Dose-dependent effect
- inhibition [4]: inactive
- collagen-1 synthesis inhibition relative to 1,25(OH)2D3 (%) [1]: 150%
- Activity [2]: 43%

SMILES: CCn1c(C(=O)NCC(C)(C)C)ccc1C(CC)(CC)c1ccc(OCC(O)CO)c(C)c1 (stereo unspecified)
- Activity [3]: Dose-dependent effect
- inhibition [4]: inactive
- Activity [2]: 45%

SMILES: CCn1cc(C(CC)(CC)c2ccc(OCC(O)CO)c(C)c2)cc1C(=O)NCC(F)(F)F (stereo unspecified)
- inhibition [5]: Active
- Activity [3]: Dose-dependent effect
- collagen-1 synthesis inhibition relative to 1,25(OH)2D3 (%) [1]: 133%
- Activity [2]: 39%
- inhibition [6]: Active

SMILES: C=C1/C(=C\C=C2/CCC[C@]3(C)[C@@H]([C@H](C)/C=C/[C@@H](O)C4CC4)CC[C@@H]23)C[C@@H](O)C[C@@H]1O
- Activity (Mus musculus [11]): Active
- Activity (Mus musculus [19]): Active
- Activity (Mus musculus [20]): Active
- collagen-1 synthesis inhibition relative to 1,25(OH)2D3 (%) [1]: 95%
- Activity (Mus musculus [21]): Active
- Activity [2]: 93%

SMILES: C=C1/C(=C\C=C2/CCC[C@]3(C)[C@@H]([C@H](C)CCCC(C)(C)O)CC[C@@H]23)C[C@@H](O)C[C@@H]1O [CALCITRIOL]
- bioavailability [7]: 30.8%
- Activity (Mus musculus [11]): Active
- half-life [18]: 7.55 h
- Activity (Mus musculus [19]): Active
- Activity (Mus musculus [20]): Active
- Activity (Mus musculus [21]): Active

SMILES: CCCCCNC(=O)c1cc(C(CC)(CC)c2ccc(OCC(O)CO)c(C)c2)cn1CC (stereo unspecified)
- collagen-1 synthesis inhibition relative to 1,25(OH)2D3 (%) [1]: 51%
- Activity [2]: 16%

SMILES: CCn1c(C(=O)NCC(F)(F)F)ccc1C(CC)(CC)c1ccc(OCC(O)CO)c(C)c1 (stereo unspecified)
- collagen-1 synthesis inhibition relative to 1,25(OH)2D3 (%) [1]: 135%
- Activity [2]: 37%

SMILES: CCn1c(C(=O)NCC2CC2)ccc1C(CC)(CC)c1ccc(OCC(O)CO)c(C)c1 (stereo unspecified)
- collagen-1 synthesis inhibition relative to 1,25(OH)2D3 (%) [1]: 71%
- Activity [2]: 27%

SMILES: CCCCCNC(=O)c1ccc(C(CC)(CC)c2ccc(OCC(O)CO)c(C)c2)n1CC (stereo unspecified)
- collagen-1 synthesis inhibition relative to 1,25(OH)2D3 (%) [1]: 70%
- Activity [2]: 21%

Now from value to compound, other results behind:

- collagen-1 synthesis inhibition relative to 1,25(OH)2D3 (%) [1]: 119%
- Activity [2]: 31%
SMILES: CCn1cc(C(CC)(CC)c2ccc(OCC(O)CO)c(C)c2)cc1C(=O)NCC(C)(C)C (stereo unspecified)

- collagen-1 synthesis inhibition relative to 1,25(OH)2D3 (%) [1]: 90%
- Activity [2]: 30%
SMILES: CCn1cc(C(CC)(CC)c2ccc(OCCCCC(=O)O)c(C)c2)cc1C(=O)NCC(C)(C)O

- collagen-1 synthesis inhibition relative to 1,25(OH)2D3 (%) [1]: 112%
- Activity [2]: 32%
SMILES: CCn1cc(C(CC)(CC)c2ccc(OCCCC(=O)O)c(C)c2)cc1C(=O)NCC(C)(C)O

- bioavailability [7]: 29.3%
- inhibition [5]: Active
- Activity [3]: Dose-dependent effect
- half-life [18]: 6.57 h
- inhibition [4]: Active
- Activity [2]: 62%
- inhibition [6]: Active
- Activity [23]: Active
SMILES: CCn1cc(C(CC)(CC)c2ccc(OCC(O)CO)c(C)c2)cc1C(=O)NCC(C)(C)O (stereo unspecified)
- inhibition (Homo sapiens [8]): inactive
- Activity (Mus musculus [9]): Active
- Activity (Mus musculus [10]): Active
- Activity (Mus musculus [11]): Active
- Activity (Mus musculus [12]): Active
- Activity (Mus musculus [13]): Active
- Activity (Mus musculus [14]): Non-Toxic
- Activity (Mus musculus [15]): Non-Toxic
- inhibition (Homo sapiens [16]): inactive
- Activity (Mus musculus [17]): Active
- Activity (Mus musculus [19]): Active
- Activity (Mus musculus [20]): Active
- Activity (Mus musculus [21]): Active
- Activity (Mus musculus [22]): Active

- collagen-1 synthesis inhibition relative to 1,25(OH)2D3 (%) [1]: 66%
- Activity [2]: 22%
SMILES: CCn1cc(C(CC)(CC)c2ccc(OC(=O)CCN)c(C)c2)cc1C(=O)NCC(C)(C)O

- collagen-1 synthesis inhibition relative to 1,25(OH)2D3 (%) [1]: 73%
- Activity [2]: 20%
SMILES: CCn1cc(C(CC)(CC)c2ccc(OC(=O)[C@H](C)N)c(C)c2)cc1C(=O)NCC(C)(C)O

- collagen-1 synthesis inhibition relative to 1,25(OH)2D3 (%) [1]: 80%
- Activity [2]: 30%
SMILES: CCn1cc(C(CC)(CC)c2ccc(OC(=O)CCC(=O)O)c(C)c2)cc1C(=O)NCC(C)(C)O
